From ChEMBL document CHEMBL1156219, “Discovery of novel N-acylsulfonamide analogs as potent and selective EP3 receptor antagonists” (Bioorg Med Chem Lett, 2010)

How the values were obtained:
[1] = molecular target: T1, Prostaglandin E2 receptor EP3 subtype (Mus musculus, UniProt P30557); test: Displacement of [3H]PGE2 from mouse EP3 receptor expressed in CHO cells after 60 mins by scintillation counter; assay type: cell-based
T1 sequence (P30557 whole entry): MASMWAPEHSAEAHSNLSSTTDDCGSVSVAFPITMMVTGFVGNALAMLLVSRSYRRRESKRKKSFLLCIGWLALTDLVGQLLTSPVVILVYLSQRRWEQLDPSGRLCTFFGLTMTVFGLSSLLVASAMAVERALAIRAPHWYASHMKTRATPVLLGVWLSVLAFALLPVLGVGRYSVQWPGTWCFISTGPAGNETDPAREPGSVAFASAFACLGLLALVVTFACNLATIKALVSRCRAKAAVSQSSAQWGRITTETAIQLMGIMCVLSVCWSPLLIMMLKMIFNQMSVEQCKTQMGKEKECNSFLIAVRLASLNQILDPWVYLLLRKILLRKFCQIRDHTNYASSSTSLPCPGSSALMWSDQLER

[2] = molecular target: T1, Prostaglandin E2 receptor EP3 subtype; test: Antagonist activity at mouse EP3 receptor expressed in CHO cells assessed as inhibition of PGE2-induced increase in intracellular calcium level after 1 hr by FDSS in presence of 1% bovine serum albumin; assay type: functional, cell-based
[3] = molecular target: Prostaglandin E2 receptor EP2 subtype (Mus musculus, UniProt Q62053); test: Displacement of [3H]PGE2 from mouse EP2 receptor expressed in CHO cells after 60 mins by scintillation counter; assay type: cell-based
Sequence of Prostaglandin E2 receptor EP2 subtype (Q62053 whole entry): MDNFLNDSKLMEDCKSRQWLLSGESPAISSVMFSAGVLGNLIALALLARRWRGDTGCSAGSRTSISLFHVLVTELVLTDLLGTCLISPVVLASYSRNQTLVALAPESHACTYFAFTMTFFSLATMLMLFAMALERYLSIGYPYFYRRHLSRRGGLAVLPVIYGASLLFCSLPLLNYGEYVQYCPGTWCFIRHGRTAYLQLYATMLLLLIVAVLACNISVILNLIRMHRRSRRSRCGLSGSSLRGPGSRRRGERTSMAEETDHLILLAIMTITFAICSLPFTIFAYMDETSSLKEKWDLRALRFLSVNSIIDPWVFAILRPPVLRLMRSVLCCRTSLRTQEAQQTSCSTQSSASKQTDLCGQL

[4] = molecular target: T2, Prostaglandin E2 receptor EP1 subtype (Mus musculus, UniProt P35375); test: Displacement of [3H]PGE2 from mouse EP1 receptor expressed in CHO cells after 60 mins by scintillation counter; assay type: cell-based
T2 sequence (P35375 whole entry): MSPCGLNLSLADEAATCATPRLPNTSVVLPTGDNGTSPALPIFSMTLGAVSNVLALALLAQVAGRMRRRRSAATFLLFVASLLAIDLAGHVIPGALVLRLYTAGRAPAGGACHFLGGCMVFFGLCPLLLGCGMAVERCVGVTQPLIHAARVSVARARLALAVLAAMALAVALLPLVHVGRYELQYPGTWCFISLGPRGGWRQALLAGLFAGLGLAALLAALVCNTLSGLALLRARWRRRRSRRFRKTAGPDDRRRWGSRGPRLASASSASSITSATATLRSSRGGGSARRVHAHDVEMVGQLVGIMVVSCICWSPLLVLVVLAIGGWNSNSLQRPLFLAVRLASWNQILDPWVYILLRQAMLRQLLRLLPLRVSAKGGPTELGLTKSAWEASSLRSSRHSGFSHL

[5] = molecular target: Prostaglandin E2 receptor EP4 subtype (Mus musculus, UniProt P32240); test: Displacement of [3H]PGE2 from mouse EP4 receptor expressed in CHO cells after 60 mins by scintillation counter; assay type: cell-based
Sequence of Prostaglandin E2 receptor EP4 subtype (P32240 whole entry): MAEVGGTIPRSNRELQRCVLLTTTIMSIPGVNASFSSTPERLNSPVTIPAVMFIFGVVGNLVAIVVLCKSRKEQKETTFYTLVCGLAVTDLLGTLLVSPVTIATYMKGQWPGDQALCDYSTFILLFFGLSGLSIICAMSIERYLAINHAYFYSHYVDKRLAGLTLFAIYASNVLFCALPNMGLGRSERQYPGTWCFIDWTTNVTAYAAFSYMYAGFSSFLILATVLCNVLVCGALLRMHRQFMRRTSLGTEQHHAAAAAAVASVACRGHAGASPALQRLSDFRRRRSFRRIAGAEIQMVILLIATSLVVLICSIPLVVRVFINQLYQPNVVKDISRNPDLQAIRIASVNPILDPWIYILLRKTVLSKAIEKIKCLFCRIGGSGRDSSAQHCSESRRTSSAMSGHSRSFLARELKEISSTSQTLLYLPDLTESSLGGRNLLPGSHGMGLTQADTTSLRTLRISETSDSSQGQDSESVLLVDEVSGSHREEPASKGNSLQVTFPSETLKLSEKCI

[6] = test system: Rattus norvegicus; test: Inhibition of PGE2-induced uterine contraction in pregnant rat at 1 mg/kg, id; assay type: functional; conditions: route intraduodenal
In short: (§1)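 Pregnant rats received test agent intraduodenally (0.3 or 1 mg/kg tested). Uterine contraction was induced with PGE2 and suppression scored as % inhibition. Each value is the mean of two experiments.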

[7] = test system: Rattus norvegicus; test: Inhibition of PGE2-induced uterine contraction in pregnant rat at 0.3 mg/kg, id; assay type: functional; conditions: route intraduodenal; in short: as §1
[8] = test system: Rattus norvegicus; test: Inhibition of PGE2-induced uterine contraction in id dosed pregnant rat; assay type: functional, organism-based; in short: as §1
[9] = test system: Rattus norvegicus; test: Inhibition of PGE2-induced uterine contraction in pregnant rat at 3 mg/kg, po after 4 hrs; assay type: functional

Q: What does the source list for O=C(CCc1ccc(Cn2cccn2)cc1OCCc1ccc2ccccc2c1)NS(=O)(=O)c1ccccc1?
A: Ki [1]: 0.5 nM; IC50 [2]: 140 nM

Q: Which results are given for O=C(CCc1ccc(Cn2cccn2)cc1OCCc1ccc2ccccc2c1)NS(=O)(=O)c1ccc(Cl)c(Cl)c1?
A: Ki [1]: 0.45 nM; IC50 [2]: 7.8 nM

Q: Which results are given for O=C(CCc1ccc(Cn2cccn2)cc1OCCc1cccc(N2CCOCC2)c1)NS(=O)(=O)c1ccc(F)c(F)c1?
A: Ki [1]: 0.54 nM; IC50 [2]: 6.4 nM; Ki [3]: > 10000 nM; Ki [4]: 560 nM; Ki [5]: 3700 nM; inhibition in vivo at 1 mg/kg [6]: 33%

Q: With Cc1ccc(S(=O)(=O)NC(=O)CCc2ccc(Cn3cccn3)cc2OCCc2ccc3ccccc3c2)o1 as the compound, how does the Ki [1] read?
A: 0.58 nM

Q: What about the IC50 [2] of the same compound?
A: 88 nM

Q: What does the source list for O=C(CCc1ccc(Cn2cccn2)cc1OCCc1ccc2ccccc2c1)NS(=O)(=O)c1ccc(F)c(F)c1?
A: Ki [1]: 0.086 nM; IC50 [2]: 1.2 nM; Ki [3]: > 10000 nM; Ki [4]: 2100 nM; Ki [5]: 2400 nM; inhibition in vivo at 0.3 mg/kg [7]: 43%; inhibition in vivo at 1 mg/kg [6]: 76%; inhibition [8]: Dose-dependent effect

Q: Which results are given for O=C(CCc1ccc(Cn2cccn2)cc1OCCOc1ccccc1)NS(=O)(=O)c1ccc(F)c(F)c1?
A: Ki [1]: 0.27 nM; IC50 [2]: 51 nM; Ki [3]: > 10000 nM; Ki [4]: 2800 nM; Ki [5]: > 10000 nM; inhibition in vivo at 1 mg/kg [6]: 28%

Q: Which results are given for CN(C)Cc1ccc(CCC(=O)NS(=O)(=O)c2ccc(F)c(F)c2)c(OCCc2ccc3ccccc3c2)c1?
A: Ki [1]: 8.2 nM; IC50 [2]: 24 nM; Ki [3]: > 10000 nM; Ki [4]: > 10000 nM; Ki [5]: > 10000 nM; inhibition in vivo at 1 mg/kg [6]: 32%

Q: What does the source list for N#Cc1cccc(S(=O)(=O)NC(=O)CCc2ccc(Cn3cccn3)cc2OCCc2ccc3ccccc3c2)c1?
A: Ki [1]: 0.065 nM; IC50 [2]: 18 nM

Q: How did the Ki [1] turn out when O=C(CCc1ccc(CN2CCOCC2)cc1OCCc1ccc2ccccc2c1)NS(=O)(=O)c1ccc(F)c(F)c1 was run?
A: 1.2 nM

Q: What about the IC50 [2] of the same compound?
A: 47 nM

Q: And the Ki [3]?
A: > 10000 nM

Q: And the Ki [4]?
A: 5000 nM

Q: And the Ki [5]?
A: > 10000 nM

Q: What about the inhibition in vivo at 1 mg/kg [6] of the same compound?
A: 35%

Q: How did the Ki [1] turn out when Cc1ccc(S(=O)(=O)NC(=O)CCc2ccc(Cn3cccn3)cc2OCCc2ccc3ccccc3c2)cc1Cl was run?
A: 0.43 nM

Q: What about the IC50 [2] of the same compound?
A: 10 nM

Q: Which results are given for O=C(CCc1ccc(Cn2cccn2)cc1OCCc1ccc2ccccc2c1)NS(=O)(=O)c1ccc(F)c(Cl)c1?
A: Ki [1]: 0.22 nM; IC50 [2]: 5.5 nM

Q: Which results are given for O=C(CCc1ccc(COc2cccnc2)cc1OCCc1ccc2ccccc2c1)NS(=O)(=O)c1ccc(F)c(F)c1?
A: Ki [1]: 0.16 nM; IC50 [2]: 0.4 nM; Ki [3]: > 10000 nM; Ki [4]: 1700 nM; Ki [5]: 710 nM; inhibition in vivo at 0.3 mg/kg [7]: 44%; inhibition in vivo at 1 mg/kg [6]: 71%

Q: With O=C(NCc1ccc(Cn2cccn2)cc1OCCc1ccc2ccccc2c1)NS(=O)(=O)c1ccccc1 as the compound, how does the Ki [1] read?
A: 15 nM

Q: And the IC50 [2]?
A: 820 nM

Q: How did the Ki [1] turn out when O=C(CCc1ccc(Cn2cccn2)cc1OCCc1ccc2ccccc2c1)NS(=O)(=O)c1ccccn1 was run?
A: 1.6 nM

Q: What about the IC50 [2] of the same compound?
A: 190 nM

Q: O=C(O)CCc1ccc(Cn2cccn2)cc1OCCc1ccc2ccccc2c1 was tested. Which Ki [1] did it give?
A: 21 nM

Q: CN(CCOc1cc(Cn2cccn2)ccc1CCC(=O)NS(=O)(=O)c1ccc(F)c(F)c1)c1ccccc1 was tested. Which Ki [1] did it give?
A: 0.12 nM

Q: And the IC50 [2]?
A: 3.8 nM

Q: And the Ki [3]?
A: > 10000 nM

Q: What about the Ki [4] of the same compound?
A: 260 nM

Q: And the Ki [5]?
A: 3500 nM

Q: And the inhibition in vivo at 1 mg/kg [6]?
A: 50%

Q: How did the Ki [1] turn out when O=C(NS(=O)(=O)CCc1ccc(Cn2cccn2)cc1OCCc1ccc2ccccc2c1)c1ccccc1 was run?
A: 140 nM

Q: What about the IC50 [2] of the same compound?
A: > 10000 nM

Q: Which Ki [1] does the source give for O=C(CCc1ccc(Cn2cccn2)cc1OCCc1ccccc1)NS(=O)(=O)c1ccc(F)c(F)c1 here?
A: 0.2 nM

Q: What about the IC50 [2] of the same compound?
A: 59 nM

Q: And the Ki [3]?
A: > 10000 nM

Q: And the Ki [4]?
A: 1300 nM

Q: What about the Ki [5] of the same compound?
A: 2500 nM

Q: And the inhibition in vivo at 0.3 mg/kg [7]?
A: 29%

Q: And the inhibition in vivo at 1 mg/kg [6]?
A: 51%

Q: How did the Ki [1] turn out when O=C(CCc1ccc(Cn2cccn2)cc1OCCc1ccc2ccccc2c1)NS(=O)(=O)c1cccnc1 was run?
A: 1 nM

Q: And the IC50 [2]?
A: 150 nM

Q: What does the source list for N#Cc1cccc(OCc2ccc(CCC(=O)NS(=O)(=O)c3ccc(F)c(F)c3)c(OCCc3ccc4ccccc4c3)c2)c1?
A: Ki [1]: 0.51 nM; IC50 [2]: 24 nM; Ki [3]: > 10000 nM; Ki [4]: > 10000 nM; Ki [5]: 2300 nM; inhibition in vivo at 0.3 mg/kg [7]: 50%; inhibition in vivo at 1 mg/kg [6]: 92%; inhibition in vivo at 3 mg/kg [9]: 66%

Q: For Cc1cn(Cc2ccc(Cl)cc2Cl)c2c(/C=C/C(=O)NS(=O)(=O)c3cc(Cl)c(Cl)s3)cc(F)cc12, which inhibition in vivo at 3 mg/kg [9] is on record?
A: 70%

Q: With Cc1csc(S(=O)(=O)NC(=O)CCc2ccc(Cn3cccn3)cc2OCCc2ccc3ccccc3c2)n1 as the compound, how does the Ki [1] read?
A: 0.35 nM

Q: And the IC50 [2]?
A: 110 nM

Q: For CS(=O)(=O)NC(=O)CCc1ccc(Cn2cccn2)cc1OCCc1ccc2ccccc2c1, which Ki [1] is on record?
A: 22 nM

Q: What about the IC50 [2] of the same compound?
A: > 10000 nM
